Laboratory results published in PMC4306518 (Journal of Medicinal Chemistry, 2014).
Like-named read-outs stand apart in the source and are kept apart here.

What was measured:
bsNOS [1] = target: T1, bsNOS (Bacillus subtilis, UniProt O34453); test: Imidazole displacement assay, spectral binding constant
T1 sequence (O34453 1-363): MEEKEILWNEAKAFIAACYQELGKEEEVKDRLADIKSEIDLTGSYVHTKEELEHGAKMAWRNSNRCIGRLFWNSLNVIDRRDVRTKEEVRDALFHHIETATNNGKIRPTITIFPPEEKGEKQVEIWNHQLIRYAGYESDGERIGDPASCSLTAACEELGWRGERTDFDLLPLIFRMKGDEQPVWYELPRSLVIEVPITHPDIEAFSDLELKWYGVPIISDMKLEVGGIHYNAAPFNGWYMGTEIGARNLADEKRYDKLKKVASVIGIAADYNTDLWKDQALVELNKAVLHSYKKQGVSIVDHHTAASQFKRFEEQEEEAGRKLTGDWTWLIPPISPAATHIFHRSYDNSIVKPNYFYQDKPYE

B. subtilis = test: Effect of acriflavine and NOS inhibitors on B. subtilis survival; format: cell-based, Bacillus subtilis
Outline: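 WT (ATCC 23857) and Δnos B. subtilis grown separately to OD600 ≈ 1.0, diluted to OD600 0.6 in LB, then brought up in M9 minimal medium with or without test compound (500 μM final) and/or acriflavine (800 μM final). Treated 30 min at 30 °C, serially diluted in M9, plated on LB agar + 0.5% glucose, 37 °C overnight. CFU counted; % survival relative to untreated cells; ≥3 replicates, mean ± SEM, Student's t test.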

rat nNOS = rat nNOS (Rattus norvegicus, UniProt P29476); test: Ki with mammalian NOS isoforms: nNOS; format: biochemical; conditions: 6 compared to 2
bsNOS [2] = target: T1, bsNOS; conditions: read-out: imidazole KD bsNOS; used to calculate KS; cited from earlier work
iNOS = iNOS (Homo sapiens, UniProt P35228); conditions: read-out: imidazole KD iNOS; used to calculate KS; cited from earlier work
[3] = KS bsNOS (+H4B), presence of 50 μM H4B
[4] = KS bsNOS (−H4B), absence of H4B

rat nNOS, sequence (P29476 whole entry, canonical isoform): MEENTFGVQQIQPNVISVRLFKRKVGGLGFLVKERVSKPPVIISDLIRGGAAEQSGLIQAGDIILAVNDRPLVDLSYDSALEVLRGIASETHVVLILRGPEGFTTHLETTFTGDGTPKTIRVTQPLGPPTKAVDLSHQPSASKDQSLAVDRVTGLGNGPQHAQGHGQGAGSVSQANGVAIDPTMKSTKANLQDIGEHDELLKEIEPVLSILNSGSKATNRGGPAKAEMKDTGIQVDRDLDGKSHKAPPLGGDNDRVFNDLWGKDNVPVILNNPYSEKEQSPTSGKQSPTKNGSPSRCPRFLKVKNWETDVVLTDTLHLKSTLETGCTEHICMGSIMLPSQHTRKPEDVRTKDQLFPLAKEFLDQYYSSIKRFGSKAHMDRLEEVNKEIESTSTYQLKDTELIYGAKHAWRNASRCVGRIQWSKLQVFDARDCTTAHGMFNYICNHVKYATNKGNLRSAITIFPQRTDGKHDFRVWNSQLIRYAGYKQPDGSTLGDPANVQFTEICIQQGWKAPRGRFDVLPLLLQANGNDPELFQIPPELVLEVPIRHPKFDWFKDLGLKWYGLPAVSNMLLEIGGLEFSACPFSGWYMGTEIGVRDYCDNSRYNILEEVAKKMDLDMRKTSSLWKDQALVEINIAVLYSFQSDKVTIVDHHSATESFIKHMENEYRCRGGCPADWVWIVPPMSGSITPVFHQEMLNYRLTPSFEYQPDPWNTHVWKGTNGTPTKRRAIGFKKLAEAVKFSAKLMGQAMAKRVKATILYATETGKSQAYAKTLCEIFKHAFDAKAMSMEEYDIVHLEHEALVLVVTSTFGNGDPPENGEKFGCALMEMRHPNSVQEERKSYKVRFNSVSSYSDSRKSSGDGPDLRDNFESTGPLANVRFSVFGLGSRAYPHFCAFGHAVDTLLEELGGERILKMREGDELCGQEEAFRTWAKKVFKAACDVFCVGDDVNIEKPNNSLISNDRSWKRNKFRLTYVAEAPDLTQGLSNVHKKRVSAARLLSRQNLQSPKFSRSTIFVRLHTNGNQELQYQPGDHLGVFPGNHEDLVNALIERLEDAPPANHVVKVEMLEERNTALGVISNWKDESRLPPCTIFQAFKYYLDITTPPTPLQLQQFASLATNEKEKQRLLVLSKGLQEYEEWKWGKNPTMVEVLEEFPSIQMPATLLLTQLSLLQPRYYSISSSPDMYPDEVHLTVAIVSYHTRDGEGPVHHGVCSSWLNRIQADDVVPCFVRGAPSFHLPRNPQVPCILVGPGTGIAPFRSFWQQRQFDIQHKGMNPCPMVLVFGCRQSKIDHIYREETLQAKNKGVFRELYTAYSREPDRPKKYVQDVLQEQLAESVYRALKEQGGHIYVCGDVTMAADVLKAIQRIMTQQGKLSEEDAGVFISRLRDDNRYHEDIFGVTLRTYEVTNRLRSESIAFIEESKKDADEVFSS
iNOS, sequence (P35228 74-504 limits assumed): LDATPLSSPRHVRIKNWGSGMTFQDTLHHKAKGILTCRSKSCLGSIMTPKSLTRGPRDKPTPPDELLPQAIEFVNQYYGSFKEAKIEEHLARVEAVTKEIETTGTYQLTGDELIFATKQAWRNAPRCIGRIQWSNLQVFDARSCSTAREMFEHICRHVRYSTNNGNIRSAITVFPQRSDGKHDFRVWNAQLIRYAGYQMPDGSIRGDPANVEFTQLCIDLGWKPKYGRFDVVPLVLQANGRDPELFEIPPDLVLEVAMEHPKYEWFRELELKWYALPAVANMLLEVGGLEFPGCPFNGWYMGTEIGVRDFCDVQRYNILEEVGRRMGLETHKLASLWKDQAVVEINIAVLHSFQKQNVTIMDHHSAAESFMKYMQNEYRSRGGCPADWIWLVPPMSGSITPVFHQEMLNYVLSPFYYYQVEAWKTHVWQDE

Row | Molecule | Kd (bsNOS [1]; [3]) | Kd (bsNOS [1]; [4]) | also measured
1 | NC(=NCCCC(N)C(=O)O)NO [N-ω-hydroxy-L-arginine (L-NNA), N-ω-hydroxy-L-arginine, reference compound] | 1.9 ± 0.1 µM |  | 
2 | CNc1cc(C)cc(CCc2cc(C#N)cc(CCc3cc(C)cc(N)n3)c2)n1 [compound 4, 3-(2-(6-Amino-4-methylpyridin-2-yl)ethyl)-5-(2-(4-methyl-6-(methylamino)pyridin-2-yl)ethyl)benzonitrile] | 19 ± 2 µM | 12 ± 1 µM | 
3 | Cc1cc(N)nc(CCc2cc(CN)cc(CCc3ccc4cc[nH]c4n3)c2)c1 [compound 6, 6-(3-(2-(1H-Pyrrolo[2,3-b]pyridin-6-yl)ethyl)-5-(aminomethyl)phenethyl)-4-methylpyridin-2-amine] | 12 ± 4 µM | 10 ± 2 µM | fold decrease of potency toward nNOS compared to 2 (rat nNOS): > 4 fold
4 | c1c[nH]cn1 [imidazole] |  |  | Kd (bsNOS [2]): 384 µM; Kd (iNOS): 158 µM
5 | acriflavine [reference compound] |  |  | bacterial growth, % of control (B. subtilis; ACR alone (800 μM), 30 min): 23%

Second part, led by results:

Row | Kd (bsNOS [1]; [3]) | Kd (bsNOS [1]; [4]) | Molecule | also measured
6 | 1.9 ± 0.1 µM | 0.91 ± 0.08 µM | Cc1cc(N)nc(CCc2cc(N)cc(CCc3cc(C)cc(N)n3)c2)c1 [compound 1] | fold difference in binding (KS) to bsNOS in presence vs absence of H4B (bsNOS [1]; 50 μM H4B vs no H4B): 2 fold
7 | 47 ± 2 µM | 15 ± 3 µM | Cc1cc(N)nc(CCc2cc(CN)cc(CCc3cc(C)cc(N)n3)c2)c1 [compound 2] | bacterial growth inhibition (in words) (B. subtilis; B. subtilis): good inhibitor of bacterial growth
8 | 19 ± 1 µM | 16 ± 1 µM | Cc1cc(N)nc(CCc2cc(CCCN)cc(CCc3cc(C)cc(N)n3)c2)c1 [compound 3] | 
